Test results reported in ChEMBL document CHEMBL2390857 (J Med Chem, 2013).
pIC50: −log10 of the molar value. Calls of active or inactive are those of the source. The rule behind the calls is not given here.

Tests used:
LNCaP [1] = experiment: Induction of apoptosis in human LNCAP cells assessed as induction of PARP cleavage; assay type: functional, cell-based
LNCaP [2] = experiment: Down regulation of AR protein expression in human LNCAP cells at 15 uM after 24 hrs by Western blotting analysis; assay type: functional, cell-based
Summary of the method: (§1)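 LNCaP cells exposed to 15 μM compound for 24 h. Whole-cell lysates made in RIPA buffer with protease and phosphatase inhibitors, protein measured by Bradford, run on SDS-PAGE and transferred to nitrocellulose. AR probed, bands detected by chemiluminescence and normalized to β-actin by densitometry. Blots run in duplicate or triplicate.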

LNCaP [3] = experiment: Cytotoxicity against human LNCAP cells after 7 days by MTT assay; assay type: functional; details: 168 h
CWR22R = experiment: Induction of apoptosis in human CWR22Rv1 cells assessed as induction of PARP cleavage; assay type: functional, cell-based
[4] = Down regulation of truncated AR-3 expression in human CWR22Rv1 by Western blotting analysis; assay type: functional; details: CWR22R
Summary of the method: (§2)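 CWR22Rv1 cells, which carry endogenous splice variant AR-3, exposed to 15 μM compound for 24 h. Lysates prepared in RIPA buffer with inhibitors and separated by SDS-PAGE. Full-length AR and AR-3 detected with specific antibodies by chemiluminescence, normalized to β-actin. Blots done in duplicate or triplicate.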

[5] = Down regulation of full length AR expression in human CWR22Rv1 by Western blotting analysis; assay type: functional; details: CWR22R; summary of the method: as §2
[6] = target: T1, Androgen receptor (Homo sapiens) (UniProt P10275); experiment: Displacement of [3H]R1881 from AR in human LNCaP cells at 30 uM after 2 hrs by scintillation counting analysis; assay type: cell-based
T1 sequence (whole entry): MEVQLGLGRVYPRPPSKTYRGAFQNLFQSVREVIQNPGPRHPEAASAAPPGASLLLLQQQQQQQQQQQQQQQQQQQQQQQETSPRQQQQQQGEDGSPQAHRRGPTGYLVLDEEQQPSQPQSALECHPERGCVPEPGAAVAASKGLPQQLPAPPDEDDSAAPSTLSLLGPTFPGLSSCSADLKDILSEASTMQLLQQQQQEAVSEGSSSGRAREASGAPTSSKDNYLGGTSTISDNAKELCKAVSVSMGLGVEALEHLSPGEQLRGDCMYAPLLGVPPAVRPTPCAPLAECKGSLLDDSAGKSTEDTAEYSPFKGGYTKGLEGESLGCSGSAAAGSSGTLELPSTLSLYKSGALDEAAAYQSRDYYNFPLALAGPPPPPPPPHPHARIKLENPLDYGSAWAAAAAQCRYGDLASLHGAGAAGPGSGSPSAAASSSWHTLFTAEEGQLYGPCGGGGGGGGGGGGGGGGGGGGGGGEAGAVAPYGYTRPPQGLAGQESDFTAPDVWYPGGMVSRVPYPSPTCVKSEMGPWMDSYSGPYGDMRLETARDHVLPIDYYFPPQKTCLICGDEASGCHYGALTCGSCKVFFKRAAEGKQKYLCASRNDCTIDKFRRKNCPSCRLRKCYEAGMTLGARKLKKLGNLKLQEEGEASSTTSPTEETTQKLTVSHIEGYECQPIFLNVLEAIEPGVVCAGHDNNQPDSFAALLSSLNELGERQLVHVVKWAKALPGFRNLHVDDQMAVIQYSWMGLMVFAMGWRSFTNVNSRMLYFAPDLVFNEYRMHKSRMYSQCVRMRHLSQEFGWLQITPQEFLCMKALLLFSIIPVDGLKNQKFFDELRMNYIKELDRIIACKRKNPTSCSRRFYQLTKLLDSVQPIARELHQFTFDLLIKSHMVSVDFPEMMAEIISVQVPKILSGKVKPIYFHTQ
Summary of the method: (§3)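 Whole-cell competitive binding in LNCaP cells plated on poly-L-lysine-coated wells (2–3 × 10^5 per well) in steroid-free medium. […] Incubated 2 h at 37 °C, washed, solubilized in SDS/glycerol DPBS, radioactivity counted by scintillation.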

LNCaP [7] = experiment: Down regulation of AR protein expression in human LNCAP cells at 5 uM after 48 hrs by DAPI staining-based immunocytochemical analysis; assay type: functional, cell-based
Summary of the method: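 LNCaP cells on chamber slides (0.025 × 10^6 per well) for 12 h, then 5 μM compound for 48 h. Fixed in 3.7% formaldehyde, permeabilized with 0.25% Triton, blocked in 5% BSA/0.5% NP40. Anti-AR (1:600) applied overnight, then Alexa Fluor 488 anti-rabbit IgG (1:1000) for 1 h, DAPI nuclear counterstain. Imaged by fluorescence microscopy.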

[8] = target: T1, Androgen receptor (Homo sapiens); experiment: Displacement of [3H]R1881 from AR in human LNCaP cells at 0.1 nM to 30000 nM after 2 hrs by scintillation counting analysis; assay type: cell-based; summary of the method: as §3
LNCaP [9] = experiment: Upregulation of AR protein expression in human LNCAP cells at 15 uM after 24 hrs by Western blotting analysis; assay type: functional, cell-based; summary of the method: as §1
[10] = target: T2, Steroid 17-alpha-hydroxylase/17,20 lyase (Homo sapiens, UniProt P05093); experiment: Inhibition of human truncated CYP17A1 expressed in Escherichia coli
T2 sequence (P05093 whole entry): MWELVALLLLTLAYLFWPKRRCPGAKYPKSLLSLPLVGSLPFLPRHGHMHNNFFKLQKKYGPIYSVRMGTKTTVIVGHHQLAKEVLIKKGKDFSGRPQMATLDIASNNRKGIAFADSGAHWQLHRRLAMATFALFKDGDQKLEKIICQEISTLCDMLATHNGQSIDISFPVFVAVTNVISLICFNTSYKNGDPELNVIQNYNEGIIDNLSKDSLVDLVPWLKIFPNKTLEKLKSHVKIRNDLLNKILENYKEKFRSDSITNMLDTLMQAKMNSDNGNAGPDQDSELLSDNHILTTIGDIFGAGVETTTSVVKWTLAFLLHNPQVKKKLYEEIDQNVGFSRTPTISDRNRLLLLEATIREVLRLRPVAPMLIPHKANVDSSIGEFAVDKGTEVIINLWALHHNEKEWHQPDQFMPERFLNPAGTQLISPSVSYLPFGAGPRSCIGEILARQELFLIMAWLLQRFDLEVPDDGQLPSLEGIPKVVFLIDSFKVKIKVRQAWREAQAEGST
Summary of the method: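 Purified truncated human CYP17A1 (CYP171dH), expressed in E. coli, assayed for 17α-hydroxylase activity following a previously reported procedure. […] Reference CYP17 inhibitors were run in the same system as positive controls.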

## Cc1nccn1C(=O)O[C@H]1CC[C@@]2(C)C(=CC[C@@H]3[C@@H]2CC[C@]2(C)C(n4cnc5ccccc54)=CC[C@@H]32)C1
LNCaP [1]
  Activity: Active
LNCaP [2]
  Activity: Active
LNCaP [3]
  GI50: 5.34 µM
CWR22R
  Activity: Active

## C[C@]12CCC(=O)C=C1CC[C@@H]1[C@@H]2CC[C@]2(C)C(n3cnc4ccccc43)=CC[C@@H]12
LNCaP [1]
  Activity: Active
LNCaP [2]
  Activity: Active
LNCaP [3]
  GI50: 2.64 µM
CWR22R
  Activity: Active
[4]
  Activity: Active
[5]
  Activity: Active

## C[C@]12CC/C(=N/O)C=C1CC[C@@H]1[C@@H]2CC[C@]2(C)C(n3cnc4ccccc43)=CC[C@@H]12
LNCaP [3]
  GI50: 1.95 µM

## CNC(=O)c1ccc(N2C(=S)N(c3ccc(C#N)c(C(F)(F)F)c3)C(=O)C2(C)C)cc1F
[4]
  Activity: inactive
[5]
  Activity: inactive

## C[C@]12CC[C@H](OC(=O)n3ccnc3)CC1=CC[C@@H]1[C@@H]2CC[C@]2(C)C(n3cnc4ccccc43)=CC[C@@H]12
LNCaP [1]
  Activity: Active
LNCaP [2]
  Activity: Active
LNCaP [3]
  GI50: 0.87 µM
[6]
  Activity: 20%
CWR22R
  Activity: Active
[4]
  Activity: Active
[5]
  Activity: Active
LNCaP [7]
  Activity: Active

## C[C@]12CC[C@H](OC(=O)Cc3cccc(CC(=O)O)c3)CC1=CC[C@@H]1[C@@H]2CC[C@]2(C)C(n3cnc4ccccc43)=CC[C@@H]12
LNCaP [3]
  GI50: 7.78 µM

## C[C@]12CC[C@H](OC(=O)COCC(=O)O)CC1=CC[C@@H]1[C@@H]2CC[C@]2(C)C(n3cnc4ccccc43)=CC[C@@H]12
LNCaP [3]
  GI50: 9.13 µM

## C[C@]12CC[C@H](O)CC1=CC[C@@H]1[C@@H]2CC[C@]2(C)C(n3ccc4ccccc43)=CC[C@@H]12
LNCaP [3]
  GI50: > 100 µM
[8]
  inhibition: Active
LNCaP [9]
  Activity: Active

## C[C@]12CC[C@H](O)CC1=CC[C@@H]1[C@@H]2CC[C@]2(C)C(n3cnc4ccccc43)=CC[C@@H]12 [GALETERONE]
LNCaP [1]
  Activity: Active
LNCaP [2]
  Activity: Active
LNCaP [3]
  GI50: 3.35 µM
CWR22R
  Activity: Active
[4]
  Activity: Active
[5]
  Activity: Active
LNCaP [7]
  Activity: Active

## C[C@]12CC[C@H](O)CC1=CC[C@@H]1[C@@H]2CC[C@]2(C)C(n3cnc4cc5ccccc5cc43)=CC[C@@H]12
LNCaP [3]
  GI50: 37.1 µM
LNCaP [9]
  Activity: Active

## C[C@]12CC[C@H](O)CC1C=C[C@@H]1[C@@H]2CC[C@]2(C)C(c3cccnc3)=CC[C@@H]12 (some centres not stated)
LNCaP [3]
  GI50: 1.97 µM
[10]
  pIC50: 6.69

## Cc1cc2ncn(C3=CC[C@H]4[C@@H]5CC=C6C[C@@H](O)CC[C@]6(C)[C@H]5CC[C@]34C)c2cc1C
LNCaP [3]
  GI50: 47.7 µM
LNCaP [9]
  Activity: Active

## C[C@]12CC/C(=N\OCc3ccccc3)C=C1CC[C@@H]1[C@@H]2CC[C@]2(C)C(n3cnc4ccccc43)=CC[C@@H]12 (mixture of isomers)
LNCaP [3]
  GI50: 5.57 µM

## C[C@]12CC[C@H](OC(=O)C3CC=CCC3C(=O)O)CC1=CC[C@@H]1[C@@H]2CC[C@]2(C)C(n3cnc4ccccc43)=CC[C@@H]12 (some centres not stated)
LNCaP [3]
  GI50: 8.22 µM

## CC1(O)C=C2CC[C@@H]3[C@H](CC[C@]4(C)C(n5cnc6ccccc65)=CC[C@@H]34)[C@@]2(C)CC1 (mixture of isomers)
LNCaP [3]
  GI50: 13.3 µM

## C[C@]12CC/C(=N\O)C=C1CC[C@@H]1[C@@H]2CC[C@]2(C)C(n3cnc4ccccc43)=CC[C@@H]12
LNCaP [3]
  GI50: 2.03 µM

## C[C@]12CC[C@H](OS(C)(=O)=O)CC1=CC[C@@H]1[C@@H]2CC[C@]2(C)C(n3cnc4ccccc43)=CC[C@@H]12
LNCaP [3]
  GI50: 42.1 µM

## C[C@]12CC[C@H](O)CC1=CC[C@@H]1[C@@H]2CC[C@]2(C)C(n3c(Cl)nc4ccccc43)=CC[C@@H]12
LNCaP [3]
  GI50: 10.1 µM

## Cc1ccc(S(=O)(=O)O[C@H]2CC[C@@]3(C)C(=CC[C@@H]4[C@@H]3CC[C@]3(C)C(n5cnc6ccccc65)=CC[C@@H]43)C2)cc1
LNCaP [3]
  GI50: 47.2 µM

## C[C@]12CC[C@H](OC(=O)n3cncn3)CC1=CC[C@@H]1[C@@H]2CC[C@]2(C)C(n3cnc4ccccc43)=CC[C@@H]12
LNCaP [3]
  GI50: 6.67 µM
LNCaP [9]
  Activity: Active

## C[C@]12CCC(=O)CC1=CC[C@@H]1[C@@H]2CC[C@]2(C)C(n3cnc4ccccc43)=CC[C@@H]12
LNCaP [3]
  GI50: 16 µM

## C[C@]12CC[C@H](O)CC1=CC[C@@H]1[C@@H]2CC[C@]2(C)C(n3cnc4ccccc43)=C(CNc3ccccc3)C[C@@H]12
LNCaP [3]
  GI50: 22.1 µM

## C[C@]12CC[C@H](O)CC1=CC[C@@H]1[C@@H]2CC[C@]2(C)C(n3cnc4c(Cl)ncnc43)=CC[C@@H]12
LNCaP [3]
  GI50: 13.5 µM

## COc1ccc2ncn(C3=CC[C@H]4[C@@H]5CC=C6C[C@@H](O)CC[C@]6(C)[C@H]5CC[C@]34C)c2c1
LNCaP [3]
  GI50: 4.26 µM

## CC(C)CCNCC1=C(n2cnc3ccccc32)[C@@]2(C)CC[C@H]3[C@@H](CC=C4C[C@@H](O)CC[C@@]43C)[C@@H]2C1
LNCaP [3]
  GI50: 18.3 µM

## CO/N=C1/C=C2CC[C@@H]3[C@H](CC[C@]4(C)C(n5cnc6ccccc65)=CC[C@@H]34)[C@@]2(C)CC1 (mixture of isomers)
LNCaP [3]
  GI50: 3.38 µM

## COc1ccc(NCC2=C(n3cnc4ccccc43)[C@@]3(C)CC[C@H]4[C@@H](CC=C5C[C@@H](O)CC[C@@]54C)[C@@H]3C2)cc1OC
LNCaP [3]
  GI50: > 100 µM
[4]
  Activity: Active
[5]
  Activity: Active
